Laboratory results reported in ChEMBL document CHEMBL1124306, “New "ofloxacin" type antibacterial agents. Incorporation of the spiro cyclopropyl group at N-1” (J Med Chem, 1988).
In brackets after ≈: the same amount, converted by molar mass.

What was measured:
Format in all cases: functional
Pseudomonas aeruginosa = assay: Inhibition of growth of Pseudomonas aeruginosa
Staphylococcus aureus [1] = assay: Inhibition of growth of Staphylococcus aureus (resistant)
Escherichia coli [2] = assay: Inhibition of growth of Escherichia coli H560
Streptococcus pneumoniae = assay: Inhibition of growth of Streptococcus pneumonia
Escherichia coli [3] = assay: Minimum concentration of the drug needed to produce linear DNA at an intensity relative to oxolinic acid(at 10 ug/mL); details: read-out: I50
Method in brief: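 DNA gyrase from Escherichia coli H560, assayed by a previously published procedure. The end point is the lowest drug concentration giving linear DNA at an intensity matching the oxolinic acid reference at 10 μg/mL.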

Staphylococcus aureus [4] = assay: Inhibition of growth of Staphylococcus aureus (sensitive)
Klebsiella pneumoniae = assay: Inhibition of growth of Klebsiella pneumonia
Providencia rettgeri = assay: Inhibition of growth of Proteus rettgeri
Streptococcus pyogenes = assay: Inhibition of growth of Streptococcus pyogenes
Escherichia coli [5] = assay: Inhibition of growth of Escherichia coli vogel
Enterobacter cloacae = assay: Inhibition of growth of Entero. cloacae
Enterococcus faecalis = assay: Inhibition of growth of Streptococcus faecalis
Mus musculus [6] = assay: In vivo protective dose (PD50) in mice against Escherichia coli Vogel when administered perorally; details: po, read-out: PD50
Mus musculus [7] = assay: In vivo protective dose (PD50) in mice against Escherichia coli Vogel when administered subcutaneously; details: sc, read-out: PD50

Row | Compound | MIC (Pseudomonas aeruginosa) [µg/mL] | MIC (Staphylococcus aureus [1]) [µg/mL] | MIC (Escherichia coli [2]) [µg/mL] | MIC (Streptococcus pneumoniae) [µg/mL] | IC50 (Escherichia coli [3]) [µg/mL] | MIC (Staphylococcus aureus [4]) [µg/mL] | MIC (Klebsiella pneumoniae) [µg/mL] | MIC (Providencia rettgeri) [µg/mL] | MIC (Streptococcus pyogenes) [µg/mL] | MIC (Escherichia coli [5]) [µg/mL] | MIC (Enterobacter cloacae) [µg/mL] | MIC (Enterococcus faecalis) [µg/mL] | ED50 (Mus musculus [6]) [mg/kg] | ED50 (Mus musculus [7]) [mg/kg]
1 | CC1COc2c(N3CCNCC3)c(F)cc3c(=O)c(C(=O)O)cn1c23 (stereo unspecified) [DESMETHYL-OFLOXACIN] | 1.6 (≈ 4.61 µM) | 3.1 (≈ 8.92 µM) | 0.1 (≈ 0.288 µM) | 3.1 (≈ 8.92 µM) | 3 (≈ 8.64 µM) | 0.4 (≈ 1.15 µM) | 0.2 (≈ 0.576 µM) | 0.4 (≈ 1.15 µM) | 0.4 (≈ 1.15 µM) | 0.2 (≈ 0.576 µM) | 0.1 (≈ 0.288 µM) | 6.3 (≈ 18.1 µM) | – | –
2 | O=C(O)c1cn2c3c(c(N4CCNCC4)c(F)cc3c1=O)OCC21CC1 | 0.8 (≈ 2.23 µM) | 6.3 (≈ 17.5 µM) | 0.4 (≈ 1.11 µM) | 12.5 (≈ 34.8 µM) | 11.2 (≈ 31.3 µM) | 1.6 (≈ 4.45 µM) | 0.8 (≈ 2.23 µM) | 1.6 (≈ 4.45 µM) | 12.5 (≈ 34.8 µM) | 0.8 (≈ 2.23 µM) | 0.4 (≈ 1.11 µM) | 6.3 (≈ 17.5 µM) | – | –
3 | CC1COc2c(N3CCN(C)CC3)c(F)cc3c(=O)c(C(=O)O)cn1c23 (stereo unspecified) [OFLOXACIN] | 0.4 (≈ 1.11 µM) | 0.4 (≈ 1.11 µM) | 0.05 (≈ 0.138 µM) | 0.8 (≈ 2.21 µM) | 2.25 (≈ 6.23 µM) | 0.1 (≈ 0.277 µM) | 0.1 (≈ 0.277 µM) | 0.2 (≈ 0.553 µM) | 0.8 (≈ 2.21 µM) | 0.1 (≈ 0.277 µM) | 0.1 (≈ 0.277 µM) | 0.8 (≈ 2.21 µM) | 2 | 0.8
4 | CCNCC1CCN(c2c(F)cc3c(=O)c(C(=O)O)cn4c3c2OCC42CC2)C1 (stereo unspecified) | 6.3 (≈ 15.7 µM) | 1.6 (≈ 3.99 µM) | 1.6 (≈ 3.99 µM) | 0.05 (≈ 0.125 µM) | 5.5 (≈ 13.7 µM) | 0.1 (≈ 0.249 µM) | 3.1 (≈ 7.72 µM) | 3.1 (≈ 7.72 µM) | 0.05 (≈ 0.125 µM) | 0.8 (≈ 1.99 µM) | 0.8 (≈ 1.99 µM) | 0.8 (≈ 1.99 µM) | – | –
5 | CN(C)CC1CCN(c2c(F)cc3c(=O)c(C(=O)O)cn4c3c2OCC42CC2)C1 (stereo unspecified) | 6.3 (≈ 15.7 µM) | 0.8 (≈ 1.99 µM) | 0.8 (≈ 1.99 µM) | 0.4 (≈ 0.996 µM) | 11.2 (≈ 28 µM) | 0.2 (≈ 0.498 µM) | 0.8 (≈ 1.99 µM) | 3.1 (≈ 7.72 µM) | 0.4 (≈ 0.996 µM) | 0.4 (≈ 0.996 µM) | 0.8 (≈ 1.99 µM) | 0.8 (≈ 1.99 µM) | 16 | 6.3
6 | CCNCC1CCN(c2c(F)cc3c(=O)c(C(=O)O)cn4c3c2OCC4C)C1 (stereo unspecified) | 0.8 (≈ 2.05 µM) | 0.2 (≈ 0.514 µM) | 0.05 (≈ 0.128 µM) | 0.025 (≈ 0.0642 µM) | – | 0.006 (≈ 0.0154 µM) | 0.4 (≈ 1.03 µM) | 0.4 (≈ 1.03 µM) | 0.006 (≈ 0.0154 µM) | 0.1 (≈ 0.257 µM) | 0.2 (≈ 0.514 µM) | 0.05 (≈ 0.128 µM) | > 100 | 11
7 | CC1COc2c(N3CCC(CN(C)C)C3)c(F)cc3c(=O)c(C(=O)O)cn1c23 (stereo unspecified) | 3.1 (≈ 7.96 µM) | 0.2 (≈ 0.514 µM) | 0.2 (≈ 0.514 µM) | 0.05 (≈ 0.128 µM) | 3 (≈ 7.7 µM) | 0.05 (≈ 0.128 µM) | 0.4 (≈ 1.03 µM) | 0.8 (≈ 2.05 µM) | 0.05 (≈ 0.128 µM) | 0.2 (≈ 0.514 µM) | 0.4 (≈ 1.03 µM) | 0.4 (≈ 1.03 µM) | 6.2 | 2.6
